We go through one molecule from ChEMBL document CHEMBL1153345, “Novel tricyclic inhibitors of IkappaB kinase” (J Med Chem, 2009).

Series [1] concerns the target T1, Inhibitor of nuclear factor kappa-B kinase subunit alpha (Homo sapiens, UniProt O15111).
T1 sequence (O15111 whole entry): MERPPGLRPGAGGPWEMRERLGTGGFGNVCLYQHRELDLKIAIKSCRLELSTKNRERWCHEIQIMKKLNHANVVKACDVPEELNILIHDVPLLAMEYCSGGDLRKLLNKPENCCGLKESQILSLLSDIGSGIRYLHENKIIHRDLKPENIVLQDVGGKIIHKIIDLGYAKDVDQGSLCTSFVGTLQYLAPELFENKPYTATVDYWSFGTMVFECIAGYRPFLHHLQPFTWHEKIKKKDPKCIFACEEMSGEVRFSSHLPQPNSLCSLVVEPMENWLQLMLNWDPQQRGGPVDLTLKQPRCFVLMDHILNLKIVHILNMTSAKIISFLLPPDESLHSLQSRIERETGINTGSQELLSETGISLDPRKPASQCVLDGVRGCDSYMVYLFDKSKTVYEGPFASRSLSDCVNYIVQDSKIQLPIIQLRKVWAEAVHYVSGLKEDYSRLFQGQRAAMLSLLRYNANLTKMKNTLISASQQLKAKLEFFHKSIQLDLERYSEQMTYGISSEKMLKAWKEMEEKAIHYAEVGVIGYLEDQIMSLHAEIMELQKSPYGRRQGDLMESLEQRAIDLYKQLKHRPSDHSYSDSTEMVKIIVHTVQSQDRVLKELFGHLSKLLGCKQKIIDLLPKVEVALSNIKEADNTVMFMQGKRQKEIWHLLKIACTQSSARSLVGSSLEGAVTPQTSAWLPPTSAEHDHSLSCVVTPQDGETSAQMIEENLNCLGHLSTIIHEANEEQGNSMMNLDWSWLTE
Description: Inhibition of IKK1-mediated phosphorylation of GST-IkappaBalpha fusion protein afterr 60 mins by fluorescence polarization assay. The method in brief:
(§1)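 GST-IκBα (50 µg/mL) with 20 µM ATP in 25 mM Tris-HCl pH 7.5, 7.5 mM MgCl2, 1 mM DTT, 5% glycerol, BSA; reaction started by adding IKK enzyme (IKK-2 typically 3 µg/mL final) at room temperature. Stopped after 60 min with 33 mM EDTA. Phospho-IκBα quantified by fluorescence polarization, competing with a fluorescein-labelled phosphopeptide for anti-phospho-IκBα antibody.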
For orientation: Fluorescence polarisation rises when a labelled molecule tumbles more slowly, as on binding a larger partner.

In series [2] the target is T2, Inhibitor of nuclear factor kappa-B kinase subunit beta (Homo sapiens, UniProt O14920).
T2 sequence (O14920 whole entry): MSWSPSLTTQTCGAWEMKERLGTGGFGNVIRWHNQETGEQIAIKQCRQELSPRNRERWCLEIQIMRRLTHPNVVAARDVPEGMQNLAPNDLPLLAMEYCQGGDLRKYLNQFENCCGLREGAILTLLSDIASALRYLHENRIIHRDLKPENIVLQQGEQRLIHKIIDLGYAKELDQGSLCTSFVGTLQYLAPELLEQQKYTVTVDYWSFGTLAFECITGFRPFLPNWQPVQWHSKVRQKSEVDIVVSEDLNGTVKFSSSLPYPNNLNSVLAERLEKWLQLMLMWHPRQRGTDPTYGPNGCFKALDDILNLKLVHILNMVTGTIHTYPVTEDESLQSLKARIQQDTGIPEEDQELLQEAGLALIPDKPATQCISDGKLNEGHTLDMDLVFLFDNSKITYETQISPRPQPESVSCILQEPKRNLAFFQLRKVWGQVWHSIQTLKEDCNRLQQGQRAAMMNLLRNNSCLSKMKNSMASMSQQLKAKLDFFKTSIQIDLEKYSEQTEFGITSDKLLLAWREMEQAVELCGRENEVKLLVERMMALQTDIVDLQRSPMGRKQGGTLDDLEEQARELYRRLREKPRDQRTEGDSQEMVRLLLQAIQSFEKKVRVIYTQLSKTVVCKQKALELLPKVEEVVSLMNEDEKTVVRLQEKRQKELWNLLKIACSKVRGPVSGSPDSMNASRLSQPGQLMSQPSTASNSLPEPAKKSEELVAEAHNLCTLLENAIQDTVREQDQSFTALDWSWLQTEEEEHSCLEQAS
Description: Inhibition of IKK2-mediated phosphorylation of GST-IkappaBalpha fusion protein afterr 60 mins by fluorescence polarization assay. The method in brief:
as §1

In series [3] the test system is PBMC. Description: Inhibition of LPS-induced TNFalpha production in human PBMC preincubated for 30 mins before LPS challenge measured afterr 6 hrs by ELISA. The format is functional, cell-based. The method in brief: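 PBMCs from healthy donor blood, isolated over ficoll in RPMI containing EDTA and polymyxin, then resuspended in RPMI/10% FBS at 1 × 10^6 cells/mL. Compound preincubated 30 min, then LPS added (25 ng/mL final). Incubated 6 h at 37 °C, 5% CO2; supernatant TNF-α measured by ELISA.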
For orientation: In an ELISA, binding on a coated surface is turned into a signal by an enzyme label.

Series [4] has as its system Liver microsomes. Briefly: Metabolic stability in rat liver microsomes assessed as clearance at 3 uM after 1 hr. The format is ADME, Microsome. The method in brief: (§2)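 Liver microsomes (mouse, human or rat) at 1 mg/mL protein with 3 µM compound in 65 mM phosphate buffer pH 7.4 and 1 mM NADPH, 37 °C, 1 h. Samples taken at 0 and 15 min and quenched with acetonitrile. Metabolic rate calculated from parent disappearance between 0 and 15 min.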

The test system of series [5] is Liver microsomes. Description: Metabolic stability in human liver microsomes assessed as clearance at 3 uM after 1 hr. The series is classed as ADME, Microsome. Summed up:
as §2
For orientation: Liver microsomes are vesicles of endoplasmic reticulum, rich in cytochrome P450 enzymes.

Series [6] can be described thus: Metabolic stability in mouse liver microsomes assessed as clearance at 3 uM after 1 hr. The series is classed as ADME, Microsome. Summed up: as §2
Series [7] can be described thus: Cmax in rat at 2 mg/kg, iv. More on the design: dose 2 mg/kg, route intravenous. The series is classed as ADME, organism-based. The conditions noted are these: in vivo. Summed up:
(§3)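 Some compounds were dosed as a cassette of five compounds at 2 mg/kg each, after prescreening to exclude potent CYP inhibitors (IC50 < 10 µM).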

Series [8] is described as follows: AUC in rat at 2 mg/kg, iv. The format is ADME, organism-based. Set-up: dose 2 mg/kg, route intravenous. The note with it: plasma. Summed up:
as §3

The nature of series [9]: Half life in rat at 2 mg/kg, iv. The series is classed as ADME, organism-based. Set-up: dose 2 mg/kg, route intravenous. The conditions noted are these: in vivo. The method in brief: as §3
Series [10] in a line: Clearance in rat at 2 mg/kg, iv. Set-up: dose 2 mg/kg, route intravenous. The series is classed as ADME, organism-based. The note with it: in vivo. Summed up: as §3
Series [11] can be described thus: Volume of distribution at steady state in rat at 2 mg/kg, iv. The series is classed as ADME, organism-based. More on the design: dose 2 mg/kg, route intravenous. The note with it: in vivo, read-out: Vdss. The method in brief: as §3
In series [12] the test system is Mus musculus. Briefly: Inhibition of LPS-induced TNFalpha release in serum of BALB/c mouse at 10 mg/kg, po administered 4 hrs before LPS challenge measured afterr 90 mins by ELISA relative to control. The format is functional. Summed up:
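Female BALB/c mice, 6-8 weeks old, acclimated at least 1 week. Compound given orally in 100% PEG300 (0.1 mL) about 4 h before ip LPS (E. coli O111:B4, 0.1 mL of 10 µg/mL in PBS; 50 µg/kg). Vehicle-only controls. Blood taken 90 min after LPS; serum TNF-α by ELISA; mean ± SEM, n = 8 per group.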

Consider `CNc1nc2sc(-c3cccc(CNC(=O)c4csnn4)c3)nc2c2c1ncn2C`, for which the results for the IC50 in [1], in series [2] and in series [3] were 10000 nM, 16 nM and 82 nM, respectively. The values for the CL in [4], in [5] and in series [6] were 0.14 nmol/mg/min, 0.16 nmol/mg/min and 0.23 nmol/mg/min, respectively. The molecule also yielded a Cmax in series [7] of 3.9 µM. This molecule also came in with an AUC in series [8] of 5 µM·h. This molecule gave a half-life in [9] of 36 min. Further, in series [10], the clearance came to 3 mL/min/kg. Also, the Vd in series [11] was 0.2 L/kg. In addition, in [12], the inhibition in vivo at 10 mg/kg was 50%.

As a reminder, the IC50 is the concentration at which inhibition is half-maximal. A high value points to weaker potency in that assay. For orientation: Cmax means the peak of the concentration-time curve. The term AUC denotes the area under the concentration-time curve, a measure of exposure. By half-life is commonly meant the time needed for the level to fall by half in the phase considered. High values mean slow decline, low ones rapid decline. Broadly, the clearance is the rate of elimination divided by the concentration. Higher therefore signals a high capacity for elimination. A word on the inhibition in vivo: it is the percentage by which the read-out fell short of the control.
